SMILES strings stand for the structures. Where only a bound is given, the exact number is not on record here.

Data set [1] in a line: Cytotoxicity against human HS5 cells assessed as cell death at 5 uM incubated for 72 hrs in presence of imatinib by PI staining based flow cytometry. Particulars: hs5, 72 h. The method, boiled down:
(§1)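 HS-5 stromal cells in DMEM with 10% FCS, 5% CO2, 37 °C. Seeded 0.5×10^5/well, given compound (5 µM) alone or with imatinib, and incubated 72 h. Cells stained with PI/Triton X-100 for 2 h at 4 °C. Dead cells counted by flow cytometry as sub-G1 nuclei. DMSO vehicle control included.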
A general note: A flow cytometer gives signals particle by particle.

A short description of data set [2]: Cytotoxicity against human HS5 cells assessed as cell death at 5 uM incubated for 72 hrs by PI staining based flow cytometry. The settings on record: hs5, 72 h. The method, boiled down:
as §1

Data set [3] deals with K562. The data set can be described thus: Induction of cell sensitization to imatinib in imatinib-resistant human K562 cells assessed as cell death at 10 uM incubated for 72 hrs in presence of 1 uM imatinib by PI staining based flow cytometry (reference value: 19%). It counts as functional.
Data set [4] relates to K562. Kind of data set: Cytotoxicity against imatinib-resistant human K562 cells assessed as cell death at 5 uM incubated for 72 hrs by propidium iodide staining based flow cytometry. Particulars: k562, 72 h. The procedure, abridged: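 K562-resistant cells, a doxorubicin-resistant K562 subclone (KD225), grown in RPMI 1640 with 10% FCS. Seeded 2×10^5/well and exposed 72 h to compound alone or with 1 µM imatinib. PI/Triton X-100 staining 2 h at 4 °C; flow cytometry scoring sub-G1 nuclei as dead cells. DMSO vehicle (≤0.1%) controls. Mean ± SEM of ≥3 experiments.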

Data set [5] has as its target T1, Peroxisome proliferator-activated receptor gamma (Homo sapiens, UniProt P37231).
T1 sequence (P37231 whole entry): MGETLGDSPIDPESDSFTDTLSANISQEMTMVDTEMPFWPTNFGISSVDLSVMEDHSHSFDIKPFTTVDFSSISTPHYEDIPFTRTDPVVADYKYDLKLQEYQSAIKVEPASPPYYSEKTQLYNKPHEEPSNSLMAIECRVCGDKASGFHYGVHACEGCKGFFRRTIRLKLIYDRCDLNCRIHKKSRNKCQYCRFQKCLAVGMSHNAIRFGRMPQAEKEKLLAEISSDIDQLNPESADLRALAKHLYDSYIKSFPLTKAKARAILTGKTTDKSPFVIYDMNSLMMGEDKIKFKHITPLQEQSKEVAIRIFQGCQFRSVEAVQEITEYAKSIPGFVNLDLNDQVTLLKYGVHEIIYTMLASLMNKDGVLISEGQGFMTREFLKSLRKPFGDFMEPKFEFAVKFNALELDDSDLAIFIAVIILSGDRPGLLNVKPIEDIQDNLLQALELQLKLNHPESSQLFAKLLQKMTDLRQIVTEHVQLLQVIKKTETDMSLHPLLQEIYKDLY
Kind of data set: Agonist activity at Gal4-fused human PPARgamma transfected in African green monkey COS7 cells co-transfected with pGal5-TK-pGL3 and pRenilla-CMV assessed as receptor transactivation at 10 uM incubated for 39 hrs by dual luciferase reporter gene assay relative to piaglitazone. It counts as cell-based. Particulars: COS-7, human, read-out: max activation. The procedure, abridged:
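COS-7 cells (10^4/well, triplicates) grown 24 h, then transiently transfected with pGal5-TK-pGL3 (90 ng), pGal4-hPPARγDEF (9 ng) and pRenilla-CMV (3 ng). Compound added 7 h later, incubation 39 h. Cells lysed by freezing at -80 °C overnight plus lysis buffer. Firefly luciferase normalised to Renilla. Activity at 10 µM expressed relative to pioglitazone at 10 µM (100%). Mean ± SD of ≥3 experiments.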
On the technique in general: A reporter such as luciferase makes a cellular process visible.

In data set [6] the test system is COS-7. Kind of data set: Cytotoxicity against African green monkey COS7 cells assessed as cell viability at 10 uM incubated for 72 hrs by MTT assay. The settings on record: chlorocebus aethiops, cos-7, 72 h. (In general: Tetrazolium assays rely on reduction of a dye to a coloured formazan, in cell work by metabolically active cells.)
In data set [7] the test system is COS-7. The data set can be described thus: Cytotoxicity against African green monkey COS7 cells assessed as cell viability at 10 uM incubated for 72 hrs by MTT assay. In kind it is cell-based. Particulars: chlorocebus aethiops, cos-7, 72 h. The method, boiled down:
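COS-7 cells in DMEM with 10% FCS and L-glutamine, no antibiotics or phenol red. Seeded 2×10^3/well in triplicate, grown 24 h, then compound added at 10 µM final and incubated 72 h. Modified MTT (tetrazolium) metabolic-activity readout by absorbance. DMSO control set to 100%; DMSO ≤0.1%. Mean + SD of ≥3 experiments, triplicate determinations.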

For data set [8], the system named is K562. The data set can be described thus: Induction of cell sensitization to imatinib in imatinib-resistant human K562 cells assessed as cell death at 5 uM incubated for 72 hrs in presence of 1 uM imatinib by PI staining based flow cytometry (reference value: 19%). In kind it is functional.
Data set [9] is described as follows: Modulation of STAT5 expression in imatinib-resistant human K562 cells assessed as STAT5 level at 5 uM measured after 6 hrs in presence of imatinib by Jess Simple Western immunoassay (reference value: 100%). In kind it is functional.
The target of data set [10] is T2, Signal transducer and activator of transcription 5A (Homo sapiens) (UniProt P42229).
T2 sequence (whole entry): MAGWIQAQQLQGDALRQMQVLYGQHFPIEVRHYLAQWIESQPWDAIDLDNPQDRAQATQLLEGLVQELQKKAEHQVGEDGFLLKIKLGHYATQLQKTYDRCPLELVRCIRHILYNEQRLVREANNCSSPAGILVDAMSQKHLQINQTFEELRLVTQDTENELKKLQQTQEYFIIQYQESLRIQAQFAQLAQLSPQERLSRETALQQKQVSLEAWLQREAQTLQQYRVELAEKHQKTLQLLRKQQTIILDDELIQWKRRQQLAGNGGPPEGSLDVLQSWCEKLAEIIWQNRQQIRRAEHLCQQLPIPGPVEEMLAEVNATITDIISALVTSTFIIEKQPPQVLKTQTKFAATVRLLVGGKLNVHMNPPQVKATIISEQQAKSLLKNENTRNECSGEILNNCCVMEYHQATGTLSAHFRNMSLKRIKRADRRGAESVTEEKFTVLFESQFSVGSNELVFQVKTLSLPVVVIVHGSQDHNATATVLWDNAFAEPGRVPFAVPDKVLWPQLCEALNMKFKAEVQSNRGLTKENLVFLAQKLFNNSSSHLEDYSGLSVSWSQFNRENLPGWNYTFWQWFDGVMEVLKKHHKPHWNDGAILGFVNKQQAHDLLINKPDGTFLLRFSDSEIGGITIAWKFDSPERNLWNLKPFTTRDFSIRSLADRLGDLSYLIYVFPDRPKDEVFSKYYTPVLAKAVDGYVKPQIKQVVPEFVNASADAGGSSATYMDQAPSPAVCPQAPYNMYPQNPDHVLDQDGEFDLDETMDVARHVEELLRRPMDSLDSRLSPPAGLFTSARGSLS
The data set can be described thus: Inhibition of STAT5 phosphorylation at Y694/699 residue in imatinib-resistant human K562 cells assessed as phosphorylated STAT5 level at 5 uM incubated for 6 hrs in presence of imatinib by Jess Simple Western immunoassay (reference value: 100%). Details: scale not given: the % may be the effect or the level left. In kind it is cell-based.

The target in data set [11] is T2, Signal transducer and activator of transcription 5A (Homo sapiens). Kind of data set: Inhibition of STAT5 phosphorylation at Y694/699 residue in imatinib-resistant human K562 cells assessed as phosphorylated STAT5 level at 5 uM incubated for 6 hrs by Jess Simple Western immunoassay (reference value: 100%). It counts as cell-based. Details: scale not given: the % may be the effect or the level left. The method, boiled down: (§2)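 K562-resistant (doxorubicin-resistant KD225) cells treated 6 h with compound at 5 µM, alone or with 1 µM imatinib, against a DMSO control. Total protein extracts analysed by capillary Jess Simple Western. STAT5 antibody 10 µg/ml with 0.2 mg/ml lysate; pSTAT5 (Y694/699) antibody 20 µg/ml with 2 mg/ml lysate. GAPDH (0.4 µg/ml) as loading reference; HRP anti-rabbit secondary.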

Data set [12] in a line: Modulation of STAT5 expression in imatinib-resistant human K562 cells assessed as STAT5 level at 5 uM measured after 6 hrs by Jess Simple Western immunoassay (reference value: 100%). It counts as functional. The method, boiled down: as §2

With `CCCc1nc2c([N+](=O)[O-])cccc2n1Cc1ccc(-c2ccccc2C#N)cc1`, the Activity result in [1] is recorded as “Non-Toxic”; in [2], “Non-Toxic”; in [3], more than 85%; in data set [4] it was “<= 20%”; in data set [6], “Non-Toxic”; in data set [7] it was “Non-Toxic”. In addition, the Activity in data set [8] came out at 50%. In data set [5], the Emax at 10 µM came to 37.9%.

Regarding `CCCc1nc2c(OC)cccc2n1Cc1ccc(-c2ccccc2C#N)cc1`, the Activity entry in data set [1] was “Non-Toxic”; in data set [2], “Non-Toxic”; in [3], more than 85%; in data set [4], “<= 20%”; in data set [6], “Non-Toxic”; in [7], “Non-Toxic”. For the same compound, in data set [8], the Activity came out at 50%. Further, the Emax at 10 µM in data set [5] was determined as 45.9%.

On to `CCCc1nc2c(F)cccc2n1Cc1ccc(-c2ccccc2C#N)cc1`, for which the Activity result was “Non-Toxic” in data set [1]; 96% in [9]; “Non-Toxic” in data set [2]; more than 85% in [3]; 1% in data set [10]; “<= 20%” in data set [4]. For the same compound, the Activity entry in data set [6] was “Non-Toxic”; in data set [7] it was “Non-Toxic”; in data set [11], 89%; in [12], 105%; in data set [8], 50%. The Emax at 10 µM in data set [5] turned out to be 76%.

For the compound `CCCc1nc2c(OC)cccc2n1Cc1ccc(-c2ccccc2C(=O)OC)cc1`, the Activity entry in [1] is recorded as “Non-Toxic”; in [2] it was “Non-Toxic”; in data set [3], more than 85%; in data set [4] it was “<= 20%”; in data set [6] it was “Non-Toxic”; in data set [7], “Non-Toxic”. The Activity in [8] is 57%. In addition, in [5], the Emax at 10 µM was found to be 20.7%.

In the case of `CCCc1nc2c(Cl)cccc2n1Cc1ccc(-c2ccccc2C#N)cc1`, the Activity entry in [1] is “Non-Toxic”; in data set [9] it was 109%; in [2], “Non-Toxic”; in [3] it was more than 85%; in data set [10], 12%; in data set [4], “<= 20%”. Besides, the Activity result in data set [6] was “Non-Toxic”; in data set [7] it was “Non-Toxic”; in data set [11], 81%; in data set [12], 107%; in [8] it was 50%. Moreover, the Emax at 10 µM in data set [5] was 68.4%.

Turning to `CCCc1nc2c(N)cccc2n1Cc1ccc(-c2ccccc2C(=O)OC)cc1`, the Activity entry is listed as “Non-Toxic” in data set [1]; “Non-Toxic” in data set [2]; “<= 20%” in data set [4]; “Non-Toxic” in data set [6]; “Non-Toxic” in [7]; 26% in [8]. The Emax at 10 µM in data set [5] worked out at 0.11%.

As for `CCCc1nc2ccccc2n1Cc1ccc(-c2ccccc2C#N)cc1`, the Activity entry was “Non-Toxic” in [1]; 96% in data set [9]; “Non-Toxic” in data set [2]; more than 85% in data set [3]; 3% in data set [10]; “<= 20%” in [4]. Besides, the Activity entry in data set [6] was “Non-Toxic”; in data set [7], “Non-Toxic”; in data set [11], 78%; in data set [12], 98%; in data set [8], 50%. Also, in data set [5], the Emax at 10 µM amounted to 64.5%.

Consider `CCCc1nc2c(C)cccc2n1Cc1ccc(-c2ccccc2C(=O)OC)cc1`, for which the Activity entry was “Non-Toxic” in data set [1]; “Non-Toxic” in data set [2]; more than 85% in [3]; “<= 20%” in [4]; “Non-Toxic” in data set [6]; “Non-Toxic” in [7]. For the same compound, in [8], the Activity amounted to 40%. Besides, the Emax at 10 µM in data set [5] was determined as 13.8%.

For `CCCc1nc2ccc(Br)cc2n1Cc1ccc(-c2ccccc2C(=O)OC)cc1`, in data set [3], the Activity is listed as 63%.

Regarding `CCCc1nc2c(C)cccc2n1Cc1ccc(-c2ccccc2C#N)cc1`, the Activity result in data set [1] is “Non-Toxic”; in data set [2] it was “Non-Toxic”; in data set [3], more than 85%; in [4] it was “<= 20%”; in data set [6] it was “Non-Toxic”; in [7], “Non-Toxic”. The Activity in data set [8] stood at 50%. Further, the Emax at 10 µM in data set [5] stood at 32.2%.

For the compound `CCCc1nc2cc(Br)ccc2n1Cc1ccc(-c2ccccc2C(=O)OC)cc1`, the Activity in [3] is listed as 31%.

Regarding `CCCc1nc2c(N)cccc2n1Cc1ccc(-c2ccccc2C#N)cc1`, the Activity entry in data set [1] is listed as “Non-Toxic”; in data set [2], “Non-Toxic”; in data set [4], “<= 20%”; in data set [6], “Non-Toxic”; in [7], “Non-Toxic”; in [8] it was 28%. In addition, in data set [5], the Emax at 10 µM came out at 43%.

Turning to `CCCc1nc2c([N+](=O)[O-])cccc2n1Cc1ccc(-c2ccccc2C(=O)OC)cc1`, the Activity result in data set [1] was “Non-Toxic”; in data set [2], “Non-Toxic”; in data set [3] it was more than 85%; in data set [4] it was “<= 20%”; in [6], “Non-Toxic”; in data set [7], “Non-Toxic”. Moreover, the Activity in data set [8] came to 57%. In addition, in data set [5], the Emax at 10 µM amounted to 15%.

The values above are taken from ChEMBL document CHEMBL4813967, “Tackling resistance in chronic myeloid leukemia: Novel cell death modulators with improved efficacy” (Eur J Med Chem, 2021).
